Format in all cases: functional, cell-based
Assay [1] concerns BXPC-3. Nature of the assay: Inhibitory concentration of compound against growth of human BxPC3 cell line; Resistant. The method in brief:
(§1)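 MTT dye-conversion assay. Cells kept in monolayer at 37 °C in humidified 5% CO2, trypsinized, seeded at 5 × 10³ cells/well and grown 24 h. Then treated 96 h with exponentially increasing drug concentrations in 10% FBS; compound stocks in DMSO. MTT (5 mg/mL in PBS) added for 3 h at 37 °C. Medium replaced with DMSO and OD read at 570 nm.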

The subject of assay [2] is SNU-308. Nature of the assay: Inhibitory concentration of compound against growth of human SNU-308 cell line; Resistant. The essentials:
as §1

Assay [3] has as its system HuCCT-1. Nature of the assay: Inhibitory concentration of compound against growth of human HuCCT-1 cell line; Resistant. The method in brief:
as §1

In assay [4] the test system is PANC-1. Nature of the assay: Inhibitory concentration of compound against growth of human Panc-1 cell line; Resistant. The essentials:
as §1

Assay [5] concerns MIA PaCa-2. Nature of the assay: Inhibitory concentration of compound against growth of human MIA PaCa cell line; Resistant. The essentials: as §1
Assay [6] concerns A-431. Nature of the assay: Inhibitory concentration of compound against growth of human A431 cell line; Resistant. The method in brief:
as §1

The test system of assay [7] is HEp-2. Nature of the assay: Inhibitory concentration of compound against growth of human Hep2 cell line; Resistant. The method in brief: as §1
Assay [8] concerns HN006 cell line. Nature of the assay: Inhibitory concentration of compound against growth of human HN006 cell line; Resistant. The essentials: as §1
Assay [9] deals with MIA PaCa-2. Nature of the assay: Inhibitory concentration of compound against growth of human Mia-Paca cell line. The method in brief:
as §1

Assay [10] deals with HEp-2. Nature of the assay: Inhibitory concentration of compound against growth of human Hep2 cell line. The method in brief: as §1
Assay [11] relates to BXPC-3. Nature of the assay: Inhibitory concentration of compound against growth of human BxPC3 cell line. The essentials:
as §1

The test system of assay [12] is HEp-2. Nature of the assay: Cytotoxicity of compound against growth of human Hep2 cell line. The method in brief:
as §1

pIC50: −log10 of the molar value.

On to `CNc1ccccc1C(=O)N(C)C(=O)Nc1ccc(Oc2ncc(Br)cn2)c(C)c1`, for which the Activity entry in [1], in assay [2], in [3], in [4], in [5] and in assay [6] was “Resistant” throughout. Further, the Activity entry in assay [7] and in assay [8] was “Resistant” throughout.

By pIC50 is commonly meant the negative decadic logarithm of the IC50, by convention in mol/L. A high value points to a small IC50. With `CNc1ccccc1C(=O)NC(=O)Nc1ccc(Oc2ncc(Br)cn2)c(C)c1`, the pIC50 in [9], in assay [10] and in [11] was 6.00 each time.

The molecule `Cc1cc(NC(=O)N(C)C(=O)c2ccccc2N)ccc1Oc1ncc(Br)cn1` gave a pIC50 in [12] of 5.30.

In [12], `Cc1cc(NC(=O)N(C)C(=O)c2ccccc2NC(=O)N(C)C(=O)c2ccccc2N)ccc1Oc1ncc(Br)cn1` showed a pIC50 of 5.30.

The values above are taken from ChEMBL document CHEMBL1147559, “Synthesis and antitumor evaluation of benzoylphenylurea analogs” (Bioorg Med Chem Lett, 2004).
